The source made the active and inactive calls. No cut-off for these calls is given here.
How the values were obtained:
SW480 [1] = experiment: Antiproliferative activity against human SW480 cells incubated for 72 hrs by CCK8 assay; conditions: SW480, 72 h
HCT-116 = experiment: Antiproliferative activity against human HCT116 cells incubated for 72 hrs by CCK8 assay; conditions: HCT-116, 72 h
[2] = Permeability in human Caco2 cells; format: ADME, cell-based; conditions: caco-2
MIA PaCa-2 = experiment: Antiproliferative activity against human MIAPaCa2 cells incubated for 72 hrs by CCK8 assay; format: functional, cell-based
SW480 [3] = experiment: Antiproliferative activity against human SW480 cells incubated for 72 hrs in presence of 30 uM pomalidomide by CCK8 assay; conditions: SW480, 72 h
SW480 [4] = experiment: Induction of apoptosis in human SW480 cells assessed as early apoptotic cells level at 40 uM incubated for 24 hrs by propidium iode and annexin V-FITC staining based flow cytometry (reference value: 1.76%); format: functional
SW480 [5] = experiment: Induction of apoptosis in human SW480 cells assessed as late apoptotic cells level at 40 uM incubated for 24 hrs by propidium iode and annexin V-FITC staining based flow cytometry (reference value: 4.46%); format: functional
SW480 [6] = experiment: Induction of apoptosis in human SW480 cells assessed as necrotic cells level at 40 uM incubated for 24 hrs by propidium iode and annexin V-FITC staining based flow cytometry (reference value: 2.79%); format: functional
SW480 [7] = experiment: Induction of apoptosis in human SW480 cells assessed as early apoptotic cells level at 20 uM incubated for 24 hrs by propidium iode and annexin V-FITC staining based flow cytometry (reference value: 1.76%); format: functional
SW480 [8] = experiment: Induction of apoptosis in human SW480 cells assessed as late apoptotic cells level at 20 uM incubated for 24 hrs by propidium iode and annexin V-FITC staining based flow cytometry (reference value: 4.46%); format: functional
SW480 [9] = experiment: Induction of apoptosis in human SW480 cells assessed as necrotic cells level at 20 uM incubated for 24 hrs by propidium iode and annexin V-FITC staining based flow cytometry (reference value: 2.79%); format: functional
SW480 [10] = experiment: Antitumor activity against human SW480 cells xenografted in BALB/C nude mouse assessed as tumor growth inhibition at 50 mg/kg, ip dosed once daily for 12 consecutive days relative to control; format: functional; conditions: read-out: TGI
Procedure, shortened: (§1)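 SW480 xenografts in nude mice, dosed intraperitoneally once a day for 12 consecutive days and compared with a vehicle group. Tumor growth followed over time and expressed as TGI, with data as mean ± standard deviation and significance by P value. Body weight and adverse effects were monitored throughout the study.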

[11] = Toxicity in BALB/C nude mouse xenografted with human SW480 cells assessed as induction of body weight loss at 50 mg/kg, ip dosed once daily for 12 consecutive days; format: organism-based; conditions: in vivo; procedure, shortened: as §1
[12] = Toxicity in BALB/C nude mouse xenografted with human SW480 cells assessed as induction of adverse effects at 50 mg/kg, ip dosed once daily for 12 consecutive days; format: organism-based; conditions: in vivo; procedure, shortened: as §1
Mus musculus [13] = experiment: In-vivo protac activity at cereblon/PDE6D in BALB/C nude mouse xenografted with human SW480 cells assessed as decrease in PDEdelta level at 50 mg/kg, ip dosed once daily for 12 consecutive days by immunofluorescence assay; format: functional, organism-based
Procedure, shortened: (§2)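 Tumor tissue from SW480-transplanted nude mice analysed by immunofluorescence for PDEδ, RAS and p-Akt protein expression.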

Mus musculus [14] = experiment: In-vivo protac activity at cereblon/PDE6D in BALB/C nude mouse xenografted with human SW480 cells assessed as decrease in p-Akt level at 50 mg/kg, ip dosed once daily for 12 consecutive days by immunofluorescence assay; format: functional, organism-based; procedure, shortened: as §2
[15] = Half life in Sprague-Dawley rat at 50 mg/kg, ip measured after 0.083 to 24 hrs by LC-MS/MS analysis; format: ADME, organism-based; conditions: in vivo
Procedure, shortened: (§3)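 Rats given the compound intraperitoneally at 50 mg/kg, with drug levels measured in plasma over time. The concentration–time profile gave half-life, Cmax and AUC.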

[16] = Tmax in Sprague-Dawley rat at 50 mg/kg, ip measured after 0.083 to 24 hrs by LC-MS/MS analysis; format: ADME, organism-based; conditions: in vivo; procedure, shortened: as §3
[17] = Cmax in Sprague-Dawley rat at 50 mg/kg, ip measured after 0.083 to 24 hrs by LC-MS/MS analysis; format: ADME, organism-based; parameters: dose 50 mg/kg, route intraperitoneal; conditions: in vivo; procedure, shortened: as §3
[18] = AUC (0 to infinity) in Sprague-Dawley rat at 50 mg/kg, ip measured after 0.083 to 24 hrs by LC-MS/MS analysis; format: ADME, organism-based; parameters: dose 50 mg/kg, route intraperitoneal, time infinity; conditions: in vivo; procedure, shortened: as §3
[19] = Clearance in Sprague-Dawley rat at 50 mg/kg, ip measured after 0.083 to 24 hrs by LC-MS/MS analysis; format: ADME, organism-based; conditions: in vivo; procedure, shortened: as §3

Cc1ccc(-n2nc3c(=O)n(CCCC(=O)NCCCCNc4cccc5c4C(=O)N(C4CCC(=O)NC4=O)C5=O)nc(C)c3c2C)cc1 (stereo unspecified)
IC50 (SW480 [1]): 76 µM
IC50 (HCT-116): 51 µM

Cc1ccc(-n2nc3c(=O)n(CCCC(=O)NCCOCCOCCNc4cccc5c4C(=O)N(C4CCC(=O)NC4=O)C5=O)nc(C)c3c2C)cc1 (stereo unspecified)
IC50 (SW480 [1]): 58 µM
IC50 (HCT-116): 25 µM

Cc1ccc(-n2nc3c(=O)n(CCCC(=O)NCCCCCCCNc4cccc5c4C(=O)N(C4CCC(=O)NC4=O)C5=O)nc(C)c3c2C)cc1 (stereo unspecified)
IC50 (SW480 [1]): 12 µM
IC50 (HCT-116): 20 µM

Cc1ccc(-n2nc3c(=O)n(CCCC(=O)NCCCOCCOCCOCCCNc4cccc5c4C(=O)N(C4CCC(=O)NC4=O)C5=O)nc(C)c3c2C)cc1 (stereo unspecified)
IC50 (SW480 [1]): 26 µM
IC50 (HCT-116): 23 µM

Cc1ccc(-n2nc3c(=O)n(CCCC(=O)NCCCCCCCCNc4cccc5c4C(=O)N(C4CCC(=O)NC4=O)C5=O)nc(C)c3c2C)cc1 (stereo unspecified)
IC50 (SW480 [1]): 8 µM
IC50 (HCT-116): 8 µM
permeability [2]: Impermeable
Activity (MIA PaCa-2): Active
IC50 (SW480 [3]): 71 µM
Activity (SW480 [4]): 62.58%
Activity (SW480 [5]): 2.95%
Activity (SW480 [6]): 0.37%
Activity (SW480 [7]): 36.25%
Activity (SW480 [8]): 2.06%
Activity (SW480 [9]): 0.9%
inhibition in vivo at 50 mg/kg (SW480 [10]): 43%
Activity [11]: Non-Toxic
Activity [12]: Non-Toxic
Activity (Mus musculus [13]): Active
Activity (Mus musculus [14]): Active
half-life [15]: 307 min
Tmax [16]: 1.67 h
Cmax [17]: 564 ng/mL
AUC(0-inf) [18]: 4710 ng·h/mL
CL/F [19]: 179 mL/min/kg

Cc1ccc(-n2nc3c(=O)n(CCCC(=O)NCCCCCCCCNc4cccc5c4C(=O)N(C4CCC(=O)N(C)C4=O)C5=O)nc(C)c3c2C)cc1 (stereo unspecified)
IC50 (SW480 [1]): 70 µM

Cc1ccc(-n2nc3c(=O)n(CCCC(=O)NCCCNc4cccc5c4C(=O)N(C4CCC(=O)NC4=O)C5=O)nc(C)c3c2C)cc1 (stereo unspecified)
IC50 (SW480 [1]): 81 µM
IC50 (HCT-116): 68 µM

Cc1ccc(-n2nc3c(=O)n(CCCC(=O)NCCCCCCNc4cccc5c4C(=O)N(C4CCC(=O)NC4=O)C5=O)nc(C)c3c2C)cc1 (stereo unspecified)
IC50 (SW480 [1]): 15 µM
IC50 (HCT-116): 19 µM

Cc1ccc(-n2nc3c(=O)n(CCCC(=O)NCCCCCCCCNc4ccc5c(c4)C(=O)N(C4CCC(=O)NC4=O)C5=O)nc(C)c3c2C)cc1 (stereo unspecified)
IC50 (SW480 [1]): 7 µM

Cc1ccc(-n2nc3c(=O)n(CCCC(=O)NCC(C)c4ccccc4)nc(C)c3c2C)cc1 (stereo unspecified)
IC50 (SW480 [1]): 56 µM
IC50 (HCT-116): 74 µM
Activity (SW480 [4]): 2.49%
Activity (SW480 [5]): 8.61%
Activity (SW480 [6]): 2.44%
inhibition in vivo at 50 mg/kg (SW480 [10]): 24%
Activity [11]: Non-Toxic
Activity [12]: Non-Toxic
Activity (Mus musculus [13]): inactive

Cc1ccc(-n2nc3c(=O)n(CCCC(=O)NCCCCCNc4cccc5c4C(=O)N(C4CCC(=O)NC4=O)C5=O)nc(C)c3c2C)cc1 (stereo unspecified)
IC50 (SW480 [1]): 17 µM
IC50 (HCT-116): 32 µM

Source: ChEMBL document CHEMBL4616722, “Discovery of Novel PDEδ Degraders for the Treatment of KRAS Mutant Colorectal Cancer” (J Med Chem, 2020)
